The test system of data set [1] is 4T1. The data set is described as follows: Inhibition of metastasis in mouse 4T1 cells assessed as cell shrinkage at 0.2 mM incubated for 24 hrs by Hoechst 33342 staining based confocal laser scanning microscopic method. Format: functional. Put shortly: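 After 24 h treatment, 4T1 cells were stained with Alexa Fluor 488 phalloidin for F-actin and Hoechst 33342 for nuclei, then imaged by fluorescence microscopy to assess cytoskeleton and cell morphology.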

The subject of data set [2] is 4T1. Nature of the data set: Antitumour activity against mouse 4T1 cells xenografted in BALB/c mouse assessed as reduction in number of Ki67 positive tumor cells at 10 mg/kg administered intratumorally and measured after 24 days by H and E staining based inverted optical microscopic method. It is filed as functional, organism-based. In outline: (§1)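 BALB/c mice bearing subcutaneous 4T1 tumours received 6 doses at 10 mg/kg body weight, matched for YSL monomer molar amount, with saline as control. Tumour sections were stained for H&E, CD31, Ki-67 and TUNEL. n = 5.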

Data set [3] has as its system 4T1. The data set is described as follows: Antitumour activity against mouse 4T1 cells xenografted in BALB/c mouse assessed as reduction in number of lung tumor metastatic nodules at 10 mg/kg administered intratumorally and measured after 24 days by H and E staining based inverted optical microscopic method. It is filed as functional, organism-based. In outline:
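After 6 doses of 10 mg/kg to 4T1 tumour-bearing BALB/c mice (saline control), lungs were photographed whole and examined histopathologically for the number and size of metastatic nodules.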

Data set [4] deals with 4T1. The data set is described as follows: Antiproliferative activity against mouse 4T1 cells at 0.1 mM incubated for 24 hrs by MTT assay. Format: functional, cell-based. In general terms: Tetrazolium assays rely on reduction of a dye to a coloured formazan, in cell work by metabolically active cells.
The target of data set [5] is Matrix metalloproteinase-9 (Mus musculus) (UniProt P41245). The data set is described as follows: Residual MMP9 activity in mouse 4T1 cells at 0.2 mM incubated for 24 hrs by coomassie brilliant blue staining based gelatin zymography assay relative to control.
Matrix metalloproteinase-9 (Mus musculus), sequence (P41245 whole entry): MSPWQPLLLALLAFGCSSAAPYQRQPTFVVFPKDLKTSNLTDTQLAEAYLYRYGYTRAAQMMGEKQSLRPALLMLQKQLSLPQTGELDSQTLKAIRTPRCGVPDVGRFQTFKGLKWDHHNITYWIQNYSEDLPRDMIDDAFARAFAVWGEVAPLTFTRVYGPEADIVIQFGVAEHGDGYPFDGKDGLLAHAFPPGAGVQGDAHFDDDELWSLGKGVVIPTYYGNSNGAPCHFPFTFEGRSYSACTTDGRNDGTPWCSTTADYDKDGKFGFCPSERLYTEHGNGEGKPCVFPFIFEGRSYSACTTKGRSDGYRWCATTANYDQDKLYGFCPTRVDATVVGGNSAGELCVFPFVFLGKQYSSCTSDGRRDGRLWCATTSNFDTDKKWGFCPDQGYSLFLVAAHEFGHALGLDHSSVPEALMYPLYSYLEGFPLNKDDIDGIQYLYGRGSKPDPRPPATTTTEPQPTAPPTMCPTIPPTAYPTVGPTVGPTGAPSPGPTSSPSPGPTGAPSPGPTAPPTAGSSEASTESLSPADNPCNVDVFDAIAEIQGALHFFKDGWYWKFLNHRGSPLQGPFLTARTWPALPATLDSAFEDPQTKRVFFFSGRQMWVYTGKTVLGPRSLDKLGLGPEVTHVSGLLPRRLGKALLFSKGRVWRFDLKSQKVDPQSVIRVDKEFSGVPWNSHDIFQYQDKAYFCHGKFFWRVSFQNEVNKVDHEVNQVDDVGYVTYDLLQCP
The nature of data set [6]: Toxicity in BALB/c mouse xenografted with mouse 4T1 cells assessed as change in blood urea nitrogen level at 10 mg/kg administered intratumorally and measured after 24 days. Format: organism-based. To be noted: in vivo, other, 576 h.
Data set [7] deals with 4T1. The data set is described as follows: Antitumour activity against mouse 4T1 cells xenografted in BALB/c mouse assessed as […] at 10 mg/kg administered intratumorally and measured after 24 days by H and E staining based inverted optical microscopic method. Format: functional, organism-based. In outline: as §1
Data set [8] in a line: Toxicity in BALB/c mouse xenografted with mouse 4T1 cells assessed as induction of morphological lesions in heart at 10 mg/kg administered intratumorally and measured after 24 days by H and E staining based inverted optical microscopic method. To be noted: in vivo, other, 576 h. It is filed as organism-based.
For data set [9], the system named is 4T1. The data set is described as follows: Induction of apoptosis in mouse 4T1 cells assessed as necrotic cells at 0.4 mM incubated for 24 hrs by Annexin V-FITC/PI based FACS analysis (reference value: 0.47%). Format: functional.
In data set [10] the test system is 4T1. The data set is described as follows: Induction of cell cycle arrest in mouse 4T1 cells assessed as accumulation at S phase at 0.4 mM incubated for 24 hrs by PI staining based flow cytometric analysis (Rvb =42.35%). It is filed as functional. A general note: Flow cytometry measures light scatter and fluorescence of single cells or particles in a stream.
For data set [11], the system named is 4T1. The data set is described as follows: Potency index, ratio of test compound effect to YSL effect for inhibition of cell migration in mouse 4T1 cells. Format: functional.

These results are taken from ChEMBL document CHEMBL4406918, “Inhibitory Effects of Multivalent Polypeptides on the Proliferation and Metastasis of Breast Cancer Cells” (ACS Med Chem Lett, 2019).

The structures appear in SMILES notation. Activity calls are given as the source filed them. The rule behind the calls is not given here.

The term residual activity denotes the signal under treatment as a percentage of the control signal. A lower residual activity goes with little activity left. In the case of `COC(=O)[C@H](CCCCNC(=O)[C@H](CCCCNC(=O)[C@H](CCCCNC(=O)[C@H](CC(C)C)NC(=O)[C@H](CO)NC(=O)[C@@H](N)Cc1ccc(O)cc1)NC(=O)[C@H](CC(C)C)NC(=O)[C@H](CO)NC(=O)[C@@H](N)Cc1ccc(O)cc1)NC(=O)[C@H](CCCCNC(=O)[C@H](CC(C)C)NC(=O)[C@H](CO)NC(=O)[C@@H](N)Cc1ccc(O)cc1)NC(=O)[C@H](CC(C)C)NC(=O)[C@H](CO)NC(=O)[C@@H](N)Cc1ccc(O)cc1)NC(=O)[C@H](CCCCNC(=O)[C@H](CCCCNC(=O)[C@H](CC(C)C)NC(=O)[C@H](CO)NC(=O)[C@@H](N)Cc1ccc(O)cc1)NC(=O)[C@H](CC(C)C)NC(=O)[C@H](CO)NC(=O)[C@@H](N)Cc1ccc(O)cc1)NC(=O)[C@H](CCCCNC(=O)[C@H](CC(C)C)NC(=O)[C@H](CO)NC(=O)[C@@H](N)Cc1ccc(O)cc1)NC(=O)[C@H](CC(C)C)NC(=O)[C@H](CO)NC(=O)[C@@H](N)Cc1ccc(O)cc1`, in the data set on 4T1 [1], the inhibition result was “Active”. In addition, the outcome in the data set on 4T1 [2], with 4T1 [3] and in the data set with 4T1 [7] was Active. Further, the result with 4T1 [4] was inactive. In addition, the residual activity in data set [5] is 34%. In addition, the Activity entry in data set [6] was “Non-Toxic”; in [8], “Non-Toxic”; in the data set on 4T1 [9] it was 2.41%; with 4T1 [10] it was 46.42%. Moreover, in the data set with 4T1 [11], the Ratio came to 4.5.
